According to ChEMBL document CHEMBL3877250, “Design, synthesis, and biological evaluation of (2E)-(2-oxo-1, 2-dihydro-3H-indol-3-ylidene)acetate derivatives as anti-proliferative agents through ROS-induced cell apoptosis” (Eur J Med Chem, 2016):
Activity calls are given as the source filed them. The rule behind the calls is not given here.

Tests used:
[1] = Cytotoxicity against human MDA-MB-231 cells assessed as growth inhibition at 20 uM after 72 hrs by CCK-8 assay; format: functional; conditions: MDA-MB-231, 72 h, read-out: GI
Method in brief: (§1)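 Cells kept in RPMI 1640 with 10% heat-inactivated fetal calf serum and 1% streptomycin/penicillin at 37 °C, 5% CO2. After compound exposure, CCK-8 was added and cells were incubated 4 h at 37 °C, then absorbance was read at 450 nm. Viability is relative to untreated cells (100%). IC50 comes from nonlinear regression, mean of three separate determinations. Single-concentration screen at 20 µM.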

[2] = Cytotoxicity against human HCT116 cells assessed as growth inhibition at 20 uM after 72 hrs by CCK-8 assay; format: functional; conditions: HCT-116, 72 h, read-out: GI; method in brief: as §1
[3] = Cytotoxicity against human OVCAR3 cells assessed as growth inhibition at 20 uM after 72 hrs by CCK-8 assay; format: functional; conditions: OVCAR-3, 72 h, read-out: GI; method in brief: as §1
[4] = Cytotoxicity against human L02 cells after 72 hrs by CCK-8 assay; format: toxicity, cell-based; method in brief: as §1
[5] = Cytotoxicity against human SK-BR-3 cells after 72 hrs by CCK-8 assay; format: functional, cell-based; conditions: SK-BR-3, 72 h; method in brief: as §1
[6] = Cytotoxicity against human Saos2 cells after 72 hrs by CCK-8 assay; format: functional, cell-based; conditions: SAOS-2, 72 h; method in brief: as §1
[7] = system: HCT-116; assay: Induction of apoptosis in human HCT116 cells assessed as live cells at 0.1 uM after 48 hrs by Annexin V-FITC/propidium iodide staining based flow cytometry (reference value: 88.7%); format: functional
[8] = system: HCT-116; assay: Induction of apoptosis in human HCT116 cells assessed as early apoptotic cells at 0.5 uM after 48 hrs by Annexin V-FITC/propidium iodide staining based flow cytometry (reference value: 3.8%); format: functional
Method in brief: (§2)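 HCT116 seeded at 2×10^5 cells/well, cultured 6 h, then treated 48 h at 0.1, 0.5, 1, 4, 8 or 16 µM; DMSO (0.1%) served as vehicle. Cells washed twice in cold PBS, resuspended in binding buffer with FITC Annexin V and PI for 15 min at RT in the dark, diluted, and run on flow cytometry within 1 h.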

[9] = system: HCT-116; assay: Induction of apoptosis in human HCT116 cells assessed as necrotic cells at 0.5 uM after 48 hrs by Annexin V-FITC/propidium iodide staining based flow cytometry (reference value: 0.8%); format: functional
[10] = system: HCT-116; assay: Induction of apoptosis in human HCT116 cells assessed as live cells at 1 uM after 48 hrs by Annexin V-FITC/propidium iodide staining based flow cytometry (reference value: 88.7%); format: functional
[11] = system: HCT-116; assay: Induction of apoptosis in human HCT116 cells assessed as live cells at 4 uM after 48 hrs by Annexin V-FITC/propidium iodide staining based flow cytometry (reference value: 88.7%); format: functional
[12] = system: HCT-116; assay: Induction of apoptosis in human HCT116 cells assessed as late apoptotic cells at 4 uM after 48 hrs by Annexin V-FITC/propidium iodide staining based flow cytometry (reference value: 6.7%); format: functional
[13] = system: HCT-116; assay: Induction of apoptosis in human HCT116 cells assessed as live cells at 8 uM after 48 hrs by Annexin V-FITC/propidium iodide staining based flow cytometry (reference value: 88.7%); format: functional
[14] = system: HCT-116; assay: Induction of apoptosis in human HCT116 cells assessed as necrotic cells at 8 uM after 48 hrs by Annexin V-FITC/propidium iodide staining based flow cytometry (reference value: 0.8%); format: functional
[15] = system: HCT-116; assay: Induction of apoptosis in human HCT116 cells assessed as necrotic cells at 16 uM after 48 hrs by Annexin V-FITC/propidium iodide staining based flow cytometry (reference value: 0.8%); format: functional
[16] = Cell cycle arrest in human HCT116 cells assessed as G1 phase accumulation at 0.5 uM after 48 hrs by Annexin V-FITC/propidium iodide staining based flow cytometry (reference value: 40.83%); format: functional; conditions: HCT-116
[17] = Cell cycle arrest in human HCT116 cells assessed as S phase accumulation at 0.5 uM after 48 hrs by Annexin V-FITC/propidium iodide staining based flow cytometry (reference value: 28.43%); format: functional; conditions: HCT-116
[18] = Cell cycle arrest in human HCT116 cells assessed as sub-G1 phase accumulation at 0.5 uM after 48 hrs by Annexin V-FITC/propidium iodide staining based flow cytometry (reference value: 4.36%); format: functional; conditions: HCT-116
[19] = Cell cycle arrest in human HCT116 cells assessed as G2/M phase accumulation at 1 uM after 48 hrs by Annexin V-FITC/propidium iodide staining based flow cytometry (reference value: 25.3%); format: functional; conditions: HCT-116
[20] = Cell cycle arrest in human HCT116 cells assessed as G2/M phase accumulation at 3 uM after 48 hrs by Annexin V-FITC/propidium iodide staining based flow cytometry (reference value: 25.3%); format: functional; conditions: HCT-116
[21] = Cell cycle arrest in human HCT116 cells assessed as G1 phase accumulation at 4 uM after 48 hrs by Annexin V-FITC/propidium iodide staining based flow cytometry (reference value: 40.83%); format: functional; conditions: HCT-116
[22] = Cell cycle arrest in human HCT116 cells assessed as S phase accumulation at 4 uM after 48 hrs by Annexin V-FITC/propidium iodide staining based flow cytometry (reference value: 28.43%); format: functional; conditions: HCT-116
[23] = Cell cycle arrest in human HCT116 cells assessed as G2/M phase accumulation at 4 uM after 48 hrs by Annexin V-FITC/propidium iodide staining based flow cytometry (reference value: 25.3%); format: functional; conditions: HCT-116
[24] = Cell cycle arrest in human HCT116 cells assessed as sub-G1 phase accumulation at 4 uM after 48 hrs by Annexin V-FITC/propidium iodide staining based flow cytometry (reference value: 4.36%); format: functional; conditions: HCT-116
[25] = system: HCT-116; assay: Induction of apoptosis in human HCT116 cells assessed as activation of cleaved caspases 3 after 9 hrs by Western blot method; format: functional, cell-based
Method in brief: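 HCT116 plated at 4×10^5 cells/well and incubated with or without compound for 9 h. Protein then extracted and run on 12% SDS-PAGE western blot probed with anti-cleaved caspase 3, anti-caspase 3, anti-Bax and anti-Bcl-2.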

[26] = system: HCT-116; assay: Induction of apoptosis in human HCT116 cells assessed as increase in intracellular reactive oxygen species at 0.17 to 8 uM by DCFH-DA probe-based flow cytometry; format: functional, cell-based; conditions: TDE = time-dependent effect
Method in brief: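 For the dose series, HCT116 cells were seeded at 5 × 10⁴ cells/well, grown 24 h, then exposed 3 h to DMSO or graded compound levels, with a Rosup positive group. Cells were washed with PBS and serum-free medium, loaded with DCFH-DA (1 μmol/L) in serum-free medium at 37 °C for 20 min, and ROS fluorescence was read by flow cytometry.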

[27] = system: HCT-116; assay: Induction of apoptosis in human HCT116 cells assessed as increase in intracellular reactive oxygen species at 2 to 3 hrs by DCFH-DA probe-based flow cytometry; format: functional, cell-based
[28] = system: HCT-116; assay: Inhibition of TrxR in human HCT116 cells after 3 hrs by DTNB assay; format: cell-based
Method in brief: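 HCT116 cells plated at 4 × 10⁵ cells/well in six-well plates and incubated with or without compound for 3 h. Total protein extracted and quantified. Cellular TrxR activity measured by a DTNB-based kit with absorbance read at 412 nm.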

[29] = system: HCT-116; assay: Induction of apoptosis in human HCT116 cells assessed as early apoptotic cells at 16 uM after 48 hrs by Annexin V-FITC/propidium iodide staining based flow cytometry (reference value: 3.8%); format: functional; method in brief: as §2

`CC(C)(C)OC(=O)/C=C1/C(=O)Nc2ccccc21` gave an inhibition of growth at 20 µM [1] of 87.6%, an inhibition of growth at 20 µM [2] of 89.5% and an inhibition of growth at 20 µM [3] of 59.6%. It also gave an IC50 at 72 h [4] of 2.45 µM, an IC50 [5] of 3.42 µM and an IC50 [6] of 6.11 µM. The Activity [7] was 90.8%, the Activity [8] was 2.9% and the Activity [9] was 0.6%. The Activity [10] was 87.9%, the Activity [11] was 89.1% and the Activity [12] was 6.6%. The Activity [13] was 78.4%, the Activity [14] was 0.8% and the Activity [15] was 2.1%. The Activity [16] was 40.9%, the Activity [17] was 28.9% and the Activity [18] was 0.25%. The Activity [19] was 33.1%, the Activity [20] was 22.6% and the Activity [21] was 26.2%. It also gave an Activity [22] of 22.8%, an Activity [23] of 11.7% and an Activity [24] of 35.7%. For the same compound, the Activity [25] was “Active”, the Activity [26] was “Tde” and the Activity [27] was “Dose-dependent effect”. The inhibition [28] was “Dose-dependent effect” and the Activity [29] was 2.7%.
